Laboratory results reported in ChEMBL document CHEMBL1157627, “A novel insulin secretagogue based on a dinucleoside polyphosphate scaffold” (J Med Chem, 2010).
Values belong to the compound of their own block, whether it stands above or below them.

Assays:
Pancreas [1] = test: Induction of insulin secretion in isolated rat pancreas; format: functional, tissue-based
Pancreas [2] = test: Induction of insulin secretion in isolated rat pancreas relative to basal level; format: functional
P2Y purinoceptor 1 [3] = target: T1, P2Y purinoceptor 1 (Homo sapiens, UniProt P47900); test: Agonist activity at P2Y1 receptor expressed in human HEK293 cells; format: functional, cell-based
T1 sequence (P47900 whole entry): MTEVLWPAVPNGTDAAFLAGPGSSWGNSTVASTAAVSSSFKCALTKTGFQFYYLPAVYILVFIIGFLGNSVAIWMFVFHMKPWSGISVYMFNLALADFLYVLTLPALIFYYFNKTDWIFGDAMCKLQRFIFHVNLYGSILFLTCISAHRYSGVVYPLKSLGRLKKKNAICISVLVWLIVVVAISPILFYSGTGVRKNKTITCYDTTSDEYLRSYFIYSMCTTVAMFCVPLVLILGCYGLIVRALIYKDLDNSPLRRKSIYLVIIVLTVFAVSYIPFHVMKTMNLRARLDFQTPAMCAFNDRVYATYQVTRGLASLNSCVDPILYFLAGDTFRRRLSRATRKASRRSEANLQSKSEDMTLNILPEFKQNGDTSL

[4] = Stability in human blood assessed as half life; format: ADME, tissue-based
Rattus norvegicus [5] = test: Antihyperglycemic activity against Han Wistar rat assessed as blood glucose level at […], iv after 45 mins by OGTT; format: functional
Rattus norvegicus [6] = test: Antihyperglycemic activity against Han Wistar rat assessed as increase in insulin level at […], iv after 5 mins relative to basal level; format: functional
P2Y purinoceptor 1 [7] = target: T1, P2Y purinoceptor 1; test: Agonist activity at G-protein coupled P2Y1 receptor expressed in human 1321N1 cells assessed as increase in calcium by Fura2 assay; format: functional, cell-based
In short: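 Cell suspensions loaded with fura-2; [Ca2+]i read by dual-excitation spectrofluorometry at 37 °C in 10 mM HEPES-buffered saline pH 7.4 with 1 mM CaCl2 and 1 mM MgCl2. EC50 from maximal [Ca2+]i rise across concentrations; three experiments on separate days.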

[8] = Stability after 3 hrs in presence of alkaline phosphatase; format: ADME; conditions: isolated protein
In short: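 4 mM nucleotide with calf intestine alkaline phosphatase (12.5 units) in 0.1 M Tris-HCl, 0.1 M MgCl2, final pH 9.8, at 37 °C for 3 h. Stopped at 80 °C for 15 min, then weak anion-exchange cleanup and freeze-drying. Residual analogue quantified by change in reverse-phase HPLC peak integration over time.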

Pancreas [9] = test: Increase in insulin secretion in isolated rat pancreas relative to ATP; format: functional
[10] = Stability in human serum assessed as half life of hydrolysis; format: ADME, cell-free
Rattus norvegicus [11] = test: Antihyperglycemic activity against Han Wistar rat assessed as blood glucose level at […], iv after 150 mins by OGTT; format: functional
[12] = Stability in human whole blood assessed as half life; format: ADME, tissue-based
Rattus norvegicus [13] = test: Antihyperglycemic activity against Han Wistar rat assessed as blood glucose level at 1 mg/kg, po after 45 mins by OGTT; format: functional
In short: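 Overnight-fasted male Wistar Han rats, 10-11 weeks old, jugular-cannulated, 5 per group. Glibenclamide 1 mg/kg given orally at t = -30 min, then oral glucose 2 g/kg (3 mL/kg) at t = 0. Tail vein blood glucose read by glucometer over time, compared with saline-treated controls.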

half-life [4]: 5 min
SMILES: Nc1nc2c(ncn2[C@@H]2O[C@H](COP(=O)(O)OP(=O)(O)OP(=O)(O)OP(=O)(O)OC[C@H]3O[C@@H](n4cnc5c(=O)[nH]c(N)nc54)[C@H](O)[C@@H]3O)[C@@H](O)[C@H]2O)c(=O)[nH]1

EC50 (P2Y purinoceptor 1 [7]; read-out: EC50): 80 nM
SMILES: CSc1nc(N)c2ncn([C@@H]3O[C@H](COP(=O)(O)OP(=O)(O)CP(=O)(O)O)[C@@H](O)[C@H]3O)c2n1 (single isomer, unassigned)
Activity (Rattus norvegicus [11]): 85 mg/dL

EC50 (P2Y purinoceptor 1 [7]; read-out: EC50): 14 nM
SMILES: Nc1ncnc2c1ncn2[C@@H]1O[C@H](COP(=O)(O)OP(=O)(O)O)[C@@H](O)[C@H]1O [ADENOSINE DIPHOSPHATE]

half-life [12]: 2 min
SMILES: Nc1ncnc2c1ncn2[C@@H]1O[C@H](COP(=O)(O)OP(=O)(O)OP(=O)(O)OP(=O)(O)OC[C@H]2O[C@@H](n3cnc4c(N)ncnc43)[C@H](O)[C@@H]2O)[C@@H](O)[C@H]1O [DIADENOSINE TETRAPHOSPHATE]

Further lines, the compound ahead of its results:

SMILES: [BH3-]P(=O)(OC[C@H]1O[C@@H](n2cnc3c(N)nc(SC)nc32)[C@H](O)[C@H]1O)OP(=O)([O-])OP(=O)([O-])[O-].[Na+].[Na+].[Na+].[Na+] (stereo not given in full)
EC50 (Pancreas [1]): 28 nM
fold change (FC) (Pancreas [2]): 9
EC50 (P2Y purinoceptor 1 [3]): 2.6 nM

SMILES: CSc1nc(N)c2ncn([C@@H]3O[C@H](COP(=O)([O-])CP(=O)([O-])OP(=O)([O-])OP(=O)([O-])OC[C@H]4O[C@@H](n5cnc6c(N)nc(SC)nc65)[C@H](O)[C@@H]4O)[C@@H](O)[C@H]3O)c2n1.[Na+].[Na+].[Na+].[Na+]
Activity (Rattus norvegicus [5]): 100 mg/dL
FC (Rattus norvegicus [6]): 4
EC50 (P2Y purinoceptor 1 [7]; read-out: EC50): 420 nM
Stability [8]: Stable

SMILES: CSc1nc(N)c2ncn([C@@H]3O[C@H](COP(=O)([O-])OP(=O)([O-])CP(=O)([O-])OP(=O)([O-])OC[C@H]4O[C@@H](n5cnc6c(N)nc(SC)nc65)[C@H](O)[C@@H]4O)[C@@H](O)[C@H]3O)c2n1.[Na+].[Na+].[Na+].[Na+]
EC50 (P2Y purinoceptor 1 [7]; read-out: EC50): 460 nM
Stability [8]: Stable

SMILES: CSc1nc(N)c2ncn([C@@H]3O[C@H](COP(=O)([O-])CP(=O)([O-])OP(=O)([O-])OC[C@H]4O[C@@H](n5cnc6c(N)nc(SC)nc65)[C@H](O)[C@@H]4O)[C@@H](O)[C@H]3O)c2n1.[Na+].[Na+].[Na+]
EC50 (P2Y purinoceptor 1 [7]; 1321-n1): Not Active
Stability [8]: Stable

SMILES: Nc1ncnc2c1ncn2[C@H]1O[C@@H](COP(=O)(O)OP(=O)(O)OP(=O)(O)OC[C@@H]2O[C@H](n3cnc4c(N)ncnc43)[C@@H](O)[C@H]2O)[C@H](O)[C@@H]1O
EC50 (P2Y purinoceptor 1 [7]; read-out: EC50): 11 nM

SMILES: CCCCCCSc1nc(N)c2ncn([C@H]3O[C@@H](COP(O)(=S)OP(=O)(O)OP(=O)(O)O)[C@H](O)[C@@H]3O)c2n1 (stereo not given in full)
fold change (FC) (Pancreas [9]): 100

SMILES: CSc1nc(N)c2ncn([C@@H]3O[C@H](COP(=O)(O)OP(=O)(O)O)[C@@H](O)[C@H]3O)c2n1 (single isomer, unassigned)
half-life [10]: 726 min

SMILES: COc1ccc(Cl)cc1C(=O)NCCc1ccc(S(=O)(=O)NC(=O)NC2CCCCC2)cc1 [GLYBURIDE]
Activity (Rattus norvegicus [13]): 63 mg/dL
